Laboratory results taken from ChEMBL document CHEMBL3745617 (J Med Chem, 2015).
Activity calls are given as the source filed them. The calls are words filed in the database; no cut-off is given here.

Key:
[1] = target: Proto-oncogene tyrosine-protein kinase receptor Ret (Homo sapiens) (UniProt P07949); experiment: Inhibition of RET (unknown origin) expressed in BaF3 cells assessed as inhibition of cell proliferation after 72 hrs by CelltiterGlo assay; format: cell-based
[2] = target: Epidermal growth factor receptor (Homo sapiens) (UniProt P00533); experiment: Inhibition of EGFR (unknown origin) expressed in BaF3 cells assessed as inhibition of cell proliferation after 72 hrs by CelltiterGlo assay; format: cell-based
[3] = target: Tyrosine-protein kinase JAK3 (Homo sapiens) (UniProt P52333); experiment: Inhibition of JAK3 (unknown origin) expressed in BaF3 cells assessed as inhibition of cell proliferation after 72 hrs by CelltiterGlo assay; format: cell-based
Sequence of Tyrosine-protein kinase JAK3 (Homo sapiens) (P52333 whole entry): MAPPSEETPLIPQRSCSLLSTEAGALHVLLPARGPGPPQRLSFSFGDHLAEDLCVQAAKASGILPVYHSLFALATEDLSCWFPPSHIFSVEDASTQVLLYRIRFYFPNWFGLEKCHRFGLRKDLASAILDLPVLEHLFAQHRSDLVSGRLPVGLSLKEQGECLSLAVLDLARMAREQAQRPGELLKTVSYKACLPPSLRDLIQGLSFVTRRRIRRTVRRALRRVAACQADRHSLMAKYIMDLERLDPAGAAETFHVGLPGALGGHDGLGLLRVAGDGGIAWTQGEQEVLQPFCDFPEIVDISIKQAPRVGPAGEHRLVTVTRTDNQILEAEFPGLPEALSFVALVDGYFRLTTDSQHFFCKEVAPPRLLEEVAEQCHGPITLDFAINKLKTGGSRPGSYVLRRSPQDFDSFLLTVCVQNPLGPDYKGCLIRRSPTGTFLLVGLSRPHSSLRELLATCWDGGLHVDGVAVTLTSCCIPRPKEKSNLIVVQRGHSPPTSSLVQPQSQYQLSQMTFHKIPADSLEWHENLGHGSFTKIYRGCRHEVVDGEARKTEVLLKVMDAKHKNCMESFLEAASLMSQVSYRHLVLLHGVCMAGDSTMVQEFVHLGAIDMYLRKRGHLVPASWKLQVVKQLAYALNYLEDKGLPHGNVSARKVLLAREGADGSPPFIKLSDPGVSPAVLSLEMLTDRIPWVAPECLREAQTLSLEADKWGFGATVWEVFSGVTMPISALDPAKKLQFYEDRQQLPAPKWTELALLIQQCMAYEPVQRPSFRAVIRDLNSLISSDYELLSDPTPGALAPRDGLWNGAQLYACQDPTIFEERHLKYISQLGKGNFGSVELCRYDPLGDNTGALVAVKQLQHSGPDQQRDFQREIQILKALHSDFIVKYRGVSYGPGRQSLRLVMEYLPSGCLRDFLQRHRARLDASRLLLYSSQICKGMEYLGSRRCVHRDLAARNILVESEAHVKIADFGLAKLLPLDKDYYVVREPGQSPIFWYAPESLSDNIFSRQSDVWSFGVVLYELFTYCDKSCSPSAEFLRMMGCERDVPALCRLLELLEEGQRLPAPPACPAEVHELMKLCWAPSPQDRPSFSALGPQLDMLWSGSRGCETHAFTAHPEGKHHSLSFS

[4] = Antiproliferative activity against human U2932 cells after 72 hrs by CelltiterGlo assay; format: functional; conditions: U2932, 72 h
[5] = target: Tyrosine-protein kinase Lck (Homo sapiens) (UniProt P06239); experiment: Inhibition of LCK (unknown origin) assessed as remaining activity at 1 uM relative to control
Sequence of Tyrosine-protein kinase Lck (Homo sapiens) (P06239 2-509 limits assumed): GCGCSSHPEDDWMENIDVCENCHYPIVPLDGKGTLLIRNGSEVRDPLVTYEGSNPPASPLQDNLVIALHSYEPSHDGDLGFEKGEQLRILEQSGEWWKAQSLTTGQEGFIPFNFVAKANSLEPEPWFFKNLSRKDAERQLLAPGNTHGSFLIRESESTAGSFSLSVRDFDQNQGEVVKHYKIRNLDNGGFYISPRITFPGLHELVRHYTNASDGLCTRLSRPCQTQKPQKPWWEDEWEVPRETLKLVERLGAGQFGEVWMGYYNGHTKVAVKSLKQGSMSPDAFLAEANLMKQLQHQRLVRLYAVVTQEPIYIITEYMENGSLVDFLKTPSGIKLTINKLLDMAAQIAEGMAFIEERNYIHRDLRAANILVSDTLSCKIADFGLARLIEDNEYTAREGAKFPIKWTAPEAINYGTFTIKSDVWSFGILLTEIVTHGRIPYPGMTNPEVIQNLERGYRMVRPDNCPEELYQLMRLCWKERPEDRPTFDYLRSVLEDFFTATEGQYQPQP
Summary of the method: (§1)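 KinomeScan competition binding panel of 468 kinases, with the compound tested at 1 µM. Each kinase's result is reported as percent activity remaining relative to a DMSO control.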

[6] = target: Cytoplasmic tyrosine-protein kinase BMX (Homo sapiens) (UniProt P51813); experiment: Inhibition of BMX (unknown origin) expressed in BaF3 cells assessed as inhibition of cell proliferation after 72 hrs by CelltiterGlo assay; format: cell-based
Sequence of Cytoplasmic tyrosine-protein kinase BMX (Homo sapiens) (P51813 whole entry): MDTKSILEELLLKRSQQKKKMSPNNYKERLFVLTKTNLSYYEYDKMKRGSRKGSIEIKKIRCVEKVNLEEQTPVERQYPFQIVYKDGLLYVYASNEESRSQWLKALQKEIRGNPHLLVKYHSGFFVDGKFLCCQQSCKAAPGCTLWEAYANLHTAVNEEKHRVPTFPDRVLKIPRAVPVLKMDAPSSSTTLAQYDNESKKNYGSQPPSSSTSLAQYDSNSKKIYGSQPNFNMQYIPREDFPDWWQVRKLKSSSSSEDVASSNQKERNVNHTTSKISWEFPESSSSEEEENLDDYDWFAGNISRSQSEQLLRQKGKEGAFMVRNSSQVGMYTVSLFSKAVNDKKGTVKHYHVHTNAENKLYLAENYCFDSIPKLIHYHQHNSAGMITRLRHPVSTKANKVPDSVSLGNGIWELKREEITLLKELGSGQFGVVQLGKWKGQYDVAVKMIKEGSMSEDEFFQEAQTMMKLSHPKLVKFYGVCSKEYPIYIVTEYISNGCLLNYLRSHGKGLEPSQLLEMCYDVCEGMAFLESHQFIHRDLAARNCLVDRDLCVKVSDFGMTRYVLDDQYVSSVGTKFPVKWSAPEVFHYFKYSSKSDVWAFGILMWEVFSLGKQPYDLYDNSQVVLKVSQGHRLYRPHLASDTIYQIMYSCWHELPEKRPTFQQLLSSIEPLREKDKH

[7] = target: Receptor-type tyrosine-protein kinase FLT3 (Homo sapiens) (UniProt P36888); conditions: MOLM-14, 0.03 to 3 uM
[8] = target: Receptor-type tyrosine-protein kinase FLT3 (Homo sapiens) (UniProt P36888); conditions: MV4-11, 0.03 to 3 uM
[9] = Half life in Sprague-Dawley rat at 10 mg/kg, po; format: ADME, organism-based; conditions: in vivo
[10] = Antiproliferative activity against human NB4 cells after 72 hrs by CelltiterGlo assay; format: functional; conditions: NB-4, 72 h
[11] = target: Tyrosine-protein kinase Srms (Homo sapiens) (UniProt Q9H3Y6); experiment: Inhibition of SRMS (unknown origin) assessed as remaining activity at 1 uM relative to control; summary of the method: as §1
Sequence of Tyrosine-protein kinase Srms (Homo sapiens) (Q9H3Y6 whole entry): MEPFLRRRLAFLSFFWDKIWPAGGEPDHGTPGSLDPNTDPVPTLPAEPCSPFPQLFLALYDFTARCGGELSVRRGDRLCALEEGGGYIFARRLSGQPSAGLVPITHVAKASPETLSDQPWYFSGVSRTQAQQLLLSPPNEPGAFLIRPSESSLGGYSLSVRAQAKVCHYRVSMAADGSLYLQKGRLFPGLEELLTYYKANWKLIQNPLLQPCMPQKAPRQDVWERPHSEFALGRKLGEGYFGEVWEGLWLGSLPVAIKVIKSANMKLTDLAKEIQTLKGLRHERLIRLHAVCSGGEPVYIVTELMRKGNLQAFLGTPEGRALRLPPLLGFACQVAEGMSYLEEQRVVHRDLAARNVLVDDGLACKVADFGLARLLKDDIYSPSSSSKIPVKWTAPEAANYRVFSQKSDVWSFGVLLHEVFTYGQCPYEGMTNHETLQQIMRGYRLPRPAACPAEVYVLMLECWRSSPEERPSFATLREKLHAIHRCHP

[12] = AUC (0 to t) in Sprague-Dawley rat at 1 mg/kg, iv; format: ADME, organism-based; conditions: in vivo
[13] = Oral bioavailability in Sprague-Dawley rat at 10 mg/kg; format: ADME, organism-based; conditions: in vivo
[14] = Antiproliferative activity against human SU-DHL-2 cells after 72 hrs by CelltiterGlo assay; format: functional; conditions: SU-DHL-2, 72 h
[15] = system: Receptor-type tyrosine-protein kinase FLT3 (Homo sapiens), P36888 [UNDEFINED MUTATION]; conditions: BaF3
[16] = Half life in Sprague-Dawley rat at 1 mg/kg, iv; format: ADME, organism-based; conditions: in vivo
[17] = AUC (0 to infinity) in Sprague-Dawley rat at 1 mg/kg, iv; format: ADME, organism-based; set-up: dose 1 mg/kg, route intravenous, time infinity; conditions: in vivo
MOLM-14 = experiment: Induction of apoptosis in human MOLM14 cells assessed as cleaved caspase-3 level at 0.03 to 1 uM after 24 hrs by immunoblot analysis; format: functional, cell-based
[18] = target: Tyrosine-protein kinase BTK (Homo sapiens, UniProt Q06187); experiment: Inhibition of BTK (unknown origin) by ADP-Glo assay
Sequence of Tyrosine-protein kinase BTK (Q06187 whole entry): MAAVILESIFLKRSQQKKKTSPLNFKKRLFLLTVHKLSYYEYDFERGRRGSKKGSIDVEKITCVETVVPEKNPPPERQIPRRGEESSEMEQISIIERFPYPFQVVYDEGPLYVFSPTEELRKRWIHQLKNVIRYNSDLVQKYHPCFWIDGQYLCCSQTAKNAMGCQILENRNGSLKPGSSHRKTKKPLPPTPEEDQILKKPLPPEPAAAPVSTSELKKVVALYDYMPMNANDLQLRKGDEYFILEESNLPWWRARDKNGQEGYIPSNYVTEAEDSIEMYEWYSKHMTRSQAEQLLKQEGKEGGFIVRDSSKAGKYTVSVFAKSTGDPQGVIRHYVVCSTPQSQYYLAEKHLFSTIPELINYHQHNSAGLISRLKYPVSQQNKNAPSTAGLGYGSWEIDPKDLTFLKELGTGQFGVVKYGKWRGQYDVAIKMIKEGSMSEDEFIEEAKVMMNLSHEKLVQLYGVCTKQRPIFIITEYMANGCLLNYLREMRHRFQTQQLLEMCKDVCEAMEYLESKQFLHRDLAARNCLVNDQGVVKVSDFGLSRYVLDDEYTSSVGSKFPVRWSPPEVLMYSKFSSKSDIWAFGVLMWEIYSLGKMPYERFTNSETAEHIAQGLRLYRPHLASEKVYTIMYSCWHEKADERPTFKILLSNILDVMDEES

MV4-11 [19] = experiment: Induction of apoptosis in human MV4-11 cells assessed as cleaved PARP level at 0.03 to 1 uM after 48 hrs by immunoblot analysis; format: functional, cell-based
MV4-11 [20] = experiment: Antiproliferative activity against human MV4-11 cells after 72 hrs by CelltiterGlo assay; format: functional; conditions: MV4-11, 72 h
[21] = target: Receptor-type tyrosine-protein kinase FLT3 (Homo sapiens) (UniProt P36888); conditions: MOLM-13, 0.03 to 3 uM
[22] = target: Platelet-derived growth factor receptor beta (Homo sapiens) (UniProt P09619); experiment: Inhibition of PDGFRB (unknown origin) expressed in BaF3 cells assessed as inhibition of cell proliferation after 72 hrs by CelltiterGlo assay; format: cell-based
Sequence of Platelet-derived growth factor receptor beta (Homo sapiens) (P09619 whole entry): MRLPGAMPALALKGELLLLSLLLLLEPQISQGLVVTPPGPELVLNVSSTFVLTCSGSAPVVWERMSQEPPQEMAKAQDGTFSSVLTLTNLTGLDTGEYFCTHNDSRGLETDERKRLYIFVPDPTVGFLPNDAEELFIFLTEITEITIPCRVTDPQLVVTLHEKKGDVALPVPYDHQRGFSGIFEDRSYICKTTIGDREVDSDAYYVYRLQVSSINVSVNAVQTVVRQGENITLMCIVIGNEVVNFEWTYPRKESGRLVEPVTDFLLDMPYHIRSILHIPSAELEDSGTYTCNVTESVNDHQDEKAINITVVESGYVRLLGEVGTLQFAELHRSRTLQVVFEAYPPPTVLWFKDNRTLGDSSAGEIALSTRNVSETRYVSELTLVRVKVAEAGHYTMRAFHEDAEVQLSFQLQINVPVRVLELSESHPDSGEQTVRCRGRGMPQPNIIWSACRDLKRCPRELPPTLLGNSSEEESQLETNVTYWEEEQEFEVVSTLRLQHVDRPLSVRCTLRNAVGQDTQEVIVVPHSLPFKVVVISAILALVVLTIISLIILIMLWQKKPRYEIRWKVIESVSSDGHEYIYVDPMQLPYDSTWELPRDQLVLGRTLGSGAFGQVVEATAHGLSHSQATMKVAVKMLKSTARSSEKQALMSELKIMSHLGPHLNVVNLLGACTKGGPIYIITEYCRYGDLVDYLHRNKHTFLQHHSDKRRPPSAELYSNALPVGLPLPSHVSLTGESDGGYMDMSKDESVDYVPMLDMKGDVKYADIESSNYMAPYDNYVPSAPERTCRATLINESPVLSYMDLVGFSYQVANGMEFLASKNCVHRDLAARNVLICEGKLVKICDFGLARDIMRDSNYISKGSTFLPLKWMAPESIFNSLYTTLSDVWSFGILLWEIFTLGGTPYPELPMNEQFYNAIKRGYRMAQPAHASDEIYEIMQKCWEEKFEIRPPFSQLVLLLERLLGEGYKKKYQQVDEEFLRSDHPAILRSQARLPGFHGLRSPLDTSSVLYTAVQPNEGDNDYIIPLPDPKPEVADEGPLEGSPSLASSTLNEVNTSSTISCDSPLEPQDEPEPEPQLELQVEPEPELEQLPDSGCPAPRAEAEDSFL

MOLM-13 [23] = experiment: Induction of apoptosis in human MOLM13 cells assessed as cleaved caspase-3 level at 0.03 to 1 uM after 12 hrs by immunoblot analysis; format: functional, cell-based
[24] = Antiproliferative activity against human JVM2 cells after 72 hrs by CelltiterGlo assay; format: functional; conditions: JVM-2, 72 h
[25] = system: Receptor-type tyrosine-protein kinase FLT3 (Homo sapiens), P36888 [D835V]; conditions: BaF3
[26] = target: Receptor-type tyrosine-protein kinase FLT3 (Homo sapiens) (UniProt P36888); conditions: MV4-11, 0.03 to 3 uM; remark: listed apart in the source
[27] = Cell cycle arrest in human MOLM14 cells assessed as accumulation at G0/G1 phase at 0.03 to 1 uM after 24 hrs by flow cytometry; format: functional, cell-based; conditions: MOLM-14
[28] = target: Mast/stem cell growth factor receptor Kit (Homo sapiens, UniProt P10721); experiment: Inhibition of c-KIT (unknown origin) expressed in BaF3 cells assessed as inhibition of cell proliferation after 72 hrs by CelltiterGlo assay; format: cell-based
MV4-11 [29] = experiment: Induction of apoptosis in human MV4-11 cells assessed as cleaved caspase-3 level at 0.03 to 1 uM after 48 hrs by immunoblot analysis; format: functional, cell-based
[30] = target: Tyrosine-protein kinase Lck (Homo sapiens) (UniProt P06239); experiment: Inhibition of LCK (unknown origin) expressed in BaF3 cells assessed as inhibition of cell proliferation after 72 hrs by CelltiterGlo assay; format: cell-based
MOLM-13 [31] = experiment: Induction of apoptosis in human MOLM13 cells assessed as cleaved PARP level at 0.03 to 1 uM after 12 hrs by immunoblot analysis; format: functional, cell-based
[32] = Antiproliferative activity against human NAMALWA cells after 72 hrs by CelltiterGlo assay; format: functional; conditions: NAMALVA
[33] = target: Receptor-type tyrosine-protein kinase FLT3 (Homo sapiens) (UniProt P36888); conditions: MOLM-13, 0.03 to 3 uM; remark: listed apart in the source
[34] = target: Receptor-type tyrosine-protein kinase FLT3 (Homo sapiens) (UniProt P36888); conditions: MOLM-14, 0.03 to 3 uM; remark: listed apart in the source
[35] = target: Tyrosine-protein kinase HCK (Homo sapiens) (UniProt P08631); experiment: Inhibition of HCK (unknown origin) assessed as remaining activity at 1 uM relative to control
Summary of the method: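 KinomeScan competitive binding panel of 468 kinases. Compound tested at a single 1 µM concentration. Read-out is percent of kinase activity remaining relative to a DMSO control.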

[36] = Cmax in Sprague-Dawley rat at 10 mg/kg, po; format: ADME, organism-based; set-up: dose 10 mg/kg, route oral; conditions: in vivo
[37] = AUC(0 to infinity) in Sprague-Dawley rat at 10 mg/kg, po; format: ADME, organism-based; set-up: dose 10 mg/kg, route oral, time infinity; conditions: in vivo
[38] = Antiproliferative activity against human MOLM13 cells after 72 hrs by CelltiterGlo assay; format: functional; conditions: MOLM-13, 72 h
[39] = Antiproliferative activity against human MOLM14 cells after 72 hrs by CelltiterGlo assay; format: functional; conditions: MOLM-14, 72 h
[40] = Mean residence time (0 to infinity) in Sprague-Dawley rat at 10 mg/kg, po; format: ADME, organism-based; conditions: in vivo

GI50 [1]: 650 nM | GI50 [2]: 1800 nM | GI50 [3]: 2500 nM | Activity [5]: 0% | GI50 [6]: 280 nM | inhibition [7]: Active | inhibition [8]: Active | half-life [9]: 1.24 h | Activity [11]: 0% | AUC(0-t) [12]: 607 ng·h/mL | bioavailability [13]: 30.4% | GI50 [15]: 220 nM | half-life [16]: 1.38 h | AUC(0-inf) [17]: 619 ng·h/mL | IC50 [18]: 421 nM | GI50 (MV4-11 [20]): 22 nM | inhibition [21]: Active | GI50 [22]: 680 nM | GI50 [25]: 3 nM | inhibition [26]: Active | GI50 [28]: 1900 nM | GI50 [30]: 310 nM | inhibition [33]: Active | inhibition [34]: Active | Activity [35]: 0.5% | Cmax [36]: 458 ng/mL | AUCinf [37]: 1880 ng·h/mL | MRT inf [40]: 2.75 h
Structure (SMILES): CN(C)CC(=O)N1CCC[C@@H](n2nc(-c3ccc(Oc4ccccc4)cc3)c3c(N)ncnc32)C1
GI50 [4]: 1600 nM | GI50 [10]: 3800 nM | GI50 [14]: 5500 nM | Activity (MOLM-14): Active | Activity (MV4-11 [19]): Active | Activity (MOLM-13 [23]): Active | GI50 [24]: 2600 nM | Activity [27]: Active | Activity (MV4-11 [29]): Active | Activity (MOLM-13 [31]): Active | GI50 [32]: 6400 nM | GI50 [38]: 21 nM | GI50 [39]: 42 nM
